Experiment [1] deals with Human immunodeficiency virus 1. Put plainly: Ratio of EC50 for HIV1 NL4-3 harboring L10F/D30N/K45I/A71V/T74S amino acid substitution in protease encoding region to EC50 for HIV1 NL4-3. In kind it is functional.
For experiment [2], the system named is Human immunodeficiency virus 1. Description: Antiviral activity against HIV1 NL4-3 harboring L10F/L33F/M46I/I47V/Q58E/V82I/I84V/I85V amino acid substitution in protease encoding region infected in human MT4 cells assessed as inhibition of p24 Gag protein production selected at 5 uM of GRL-02031 by ELISA. It counts as functional, organism-based. The note with it: Human immunodeficiency virus 1, NL4-3, MT4. The method in brief:
(§1)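 Cell-free passage used day-7 supernatants. Variants were then tested in MT-4 cells (10^5/ml) with 100 TCID50s, with or without drug, at 37°C. Day-7 p24 Gag was read by chemiluminescent immunoassay; EC50 vs drug-free control; triplicate.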
In general terms: An ELISA detects its analyte on a solid surface through an enzyme-linked reagent.

Experiment [3] has as its system Human immunodeficiency virus 1. Put plainly: Antiviral activity against HIV1 NL4-3 harboring M46I/V82F/I84V amino acid substitution in protease encoding region infected in human MT4 cells assessed as inhibition of p24 Gag protein production selected at 5 uM of ritonavir by ELISA. In kind it is functional, organism-based. To be noted: Human immunodeficiency virus 1, NL4-3, MT4. The method in brief: (§2)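 HIV-1NL4-3 (500 TCID50s) was passaged in MT-4 cells, starting at 0.01–0.03 µM PI and raising the drug generally two- to threefold as virus propagated. Cell-free passage used day-7 supernatants. Variants were then tested in MT-4 cells (10^5/ml) with 100 TCID50s, with or without drug, at 37°C. Day-7 p24 Gag was read by chemiluminescent immunoassay; EC50 vs drug-free control; triplicate.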

In experiment [4] the test system is Human immunodeficiency virus 1. Description: Ratio of EC50 for HIV1 NL4-3 harboring L10F/V32I/M46I/I54M//A71V/I84V amino acid substitution in protease encoding region to EC50 for HIV1 NL4-3. In kind it is functional. The gist of the method: (§3)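 MT-4 cells (10^5/ml) infected with 100 TCID50s of PI-selected HIV-1NL4-3 variants or the parental strain, with or without serial drug concentrations, at 37°C. Day 7 supernatant p24 Gag measured by chemiluminescent enzyme immunoassay. […] Triplicate. Ratio is variant EC50 over wild-type EC50.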

For experiment [5], the system named is Human immunodeficiency virus 1. Put plainly: Antiviral activity against HIV1 NL4-3 harboring L10F/L24I/M46I/L63P/A71V/G73S/V82T amino acid substitution in protease encoding region infected in human MT4 cells assessed as inhibition of p24 Gag protein production selected at 5 uM of indinavir by ELISA. It counts as functional, organism-based. The note with it: Human immunodeficiency virus 1, NL4-3, MT4. The method in brief: as §2

Experiment [6] relates to Human immunodeficiency virus 1. Put plainly: Ratio of EC50 for HIV1 NL4-3 harboring L10F/M46I/I54V/V82A amino acid substitution in protease encoding region to EC50 for HIV1 NL4-3. It counts as functional. The gist of the method:
as §3

Experiment [7] relates to Human immunodeficiency virus 1. Put plainly: Antiviral activity against HIV1 NL4-3 infected in human MT4 cells assessed as inhibition of p24 gag protein production by ELISA. In kind it is functional, organism-based. The note with it: Human immunodeficiency virus 1, NL4-3, MT4. The method in brief: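 MT-4 cells (10^5/ml) were infected with 100 TCID50s of HIV-1 and cultured at 37°C with or without various drug concentrations. On day 7, supernatant p24 Gag was measured by automated chemiluminescent enzyme immunoassay. […] Assays were run in triplicate.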

For experiment [8], the system named is Human immunodeficiency virus 1. Description: Antiviral activity against HIV1 NL4-3 harboring L23I/K43I/M46I/I50L/G51A/A71V amino acid substitution in protease encoding region infected in human MT4 cells assessed as inhibition of p24 Gag protein production selected at 1 uM of atazanavir by ELISA. In kind it is functional, organism-based. To be noted: Human immunodeficiency virus 1, NL4-3, MT4. The gist of the method: as §2

Experiment [9] relates to Human immunodeficiency virus 1. Description: Antiviral activity against HIV1 NL4-3 harboring L10F/D30N/K45I/A71V/T74S amino acid substitution in protease encoding region infected in human MT4 cells assessed as inhibition of p24 Gag protein production selected at 5 uM of nelfinavir by ELISA. It counts as functional, organism-based. The note with it: Human immunodeficiency virus 1, NL4-3, MT4. The method in brief: as §2

Experiment [10] relates to Human immunodeficiency virus 1. Description: Antiviral activity against HIV1 NL4-3 harboring L10F/V32I/M46I/I54M//A71V/I84V amino acid substitution in protease encoding region infected in human MT4 cells assessed as inhibition of p24 Gag protein production selected at 5 uM of amprenavir by ELISA. It counts as functional, organism-based. To be noted: Human immunodeficiency virus 1, NL4-3, MT4. The gist of the method:
as §1

The subject of experiment [11] is Human immunodeficiency virus 1. Put plainly: Antiviral activity against HIV1 NL4-3 harboring L10I/G48V/I54V/L90M amino acid substitution in protease encoding region infected in human MT4 cells assessed as inhibition of p24 Gag protein production selected at 5 uM of saquinavir by ELISA. It counts as functional, organism-based. The note with it: Human immunodeficiency virus 1, NL4-3, MT4. The gist of the method: as §2

For experiment [12], the system named is Human immunodeficiency virus 1. Description: Ratio of EC50 for HIV1 NL4-3 harboring L10F/L33F/M46I/I47V/Q58E/V82I/I84V/I85V amino acid substitution in protease encoding region to EC50 for HIV1 NL4-3. It counts as functional. The gist of the method:
as §3

Experiment [13] relates to Human immunodeficiency virus 1. Put plainly: Ratio of EC50 for HIV1 NL4-3 harboring L23I/K43I/M46I/I50L/G51A/A71V amino acid substitution in protease encoding region to EC50 for HIV1 NL4-3. In kind it is functional. The method in brief: as §3
Experiment [14] concerns Human immunodeficiency virus 1. Description: Ratio of EC50 for HIV1 NL4-3 harboring L10I/G48V/I54V/L90M amino acid substitution in protease encoding region to EC50 for HIV1 NL4-3. In kind it is functional. The gist of the method: as §3
Experiment [15] concerns Human immunodeficiency virus 1. Description: Antiviral activity against HIV1 NL4-3 harboring L10F/M46I/I54V/V82A amino acid substitution in protease encoding region infected in human MT4 cells assessed as inhibition of p24 Gag protein production selected at 1 uM of Lopinavir by ELISA. It counts as functional, organism-based. To be noted: Human immunodeficiency virus 1, NL4-3, MT4. The method in brief:
as §1

For experiment [16], the system named is Human immunodeficiency virus 1. Description: Ratio of EC50 for HIV1 NL4-3 harboring L10F/L24I/M46I/L63P/A71V/G73S/V82T amino acid substitution in protease encoding region to EC50 for HIV1 NL4-3. In kind it is functional. The gist of the method:
as §3

The test system of experiment [17] is Human immunodeficiency virus 1. Put plainly: Ratio of EC50 for HIV1 NL4-3 harboring M46I/V82F/I84V amino acid substitution in protease encoding region to EC50 for HIV1 NL4-3. It counts as functional. The gist of the method:
as §3

pEC50: −log10 of the molar value.

For `COC(=O)N[C@H](C(=O)N[C@@H](Cc1ccccc1)[C@@H](O)CN(Cc1ccc(-c2ccccn2)cc1)NC(=O)[C@@H](NC(=O)OC)C(C)(C)C)C(C)(C)C` [ATAZANAVIR], the “Ratio EC50” value in [1] was 6; in experiment [4] it was 1; in experiment [6], 10; in experiment [12] it was 8; in experiment [13], 72; in [14], 74. Besides, the results for the “Ratio EC50” value in [16] and in [17] were 15 and 5, respectively. Moreover, the pEC50 (as a rule, the negative decadic logarithm of the EC50, by convention in mol/L) was 7.44 in [2]; 7.68 in experiment [3]; 7.20 in [5]; 8.37 in experiment [7]; 6.51 in experiment [8]; 7.62 in experiment [9]. Moreover, the pEC50 in [10] was 8.49; in [11] it was 6.49; in experiment [15] it was 7.39.
